Calls of active or inactive are those of the source. No cut-off for these calls is given here.
How the values were obtained:
[1] = molecular target: Dual specificity mitogen-activated protein kinase kinase 5 (Homo sapiens, UniProt Q13163); test: Binding affinity to MAP2K5 in SILAC-labeled human MDA-MB-231 cells lysate by mass spectrometry based kinAffinity assay; type: subcellular
In short: (§1)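 Chemical proteomics: MDA-MB-231 lysate bound to matrix of immobilized broad kinase inhibitors at several densities (BC50), then competed with increasing free compound (CC50); proteins quantified by mass spectrometry, Kd via Cheng-Prusoff. Two competition formats run in parallel to check equilibrium.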

[2] = molecular target: Protein-tyrosine kinase 2-beta (Homo sapiens, UniProt Q14289); test: Binding affinity to PYK2 in SILAC-labeled human MDA-MB-231 cells lysate by mass spectrometry based kinAffinity assay; type: subcellular
In short: (§2)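 MDA-MB-231 lysate applied to KinAffinity matrix of immobilized broadband kinase inhibitors at graded densities to obtain BC50 per target. Competition then run with increasing free compound to give CC50; Kd derived by Cheng-Prusoff. Two competition experiments in parallel to check equilibrium, one with lysate pre-incubated with compound before adding matrix. Quantitation by mass spectrometry.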

[3] = molecular target: Serine/threonine-protein kinase/endoribonuclease IRE1 (Homo sapiens, UniProt O75460); test: Binding affinity to IRE1 in SILAC-labeled human MDA-MB-231 cells lysate by mass spectrometry based kinAffinity assay; type: subcellular; in short: as §1
[4] = molecular target: Serine/threonine-protein kinase TBK1 (Homo sapiens, UniProt Q9UHD2); test: Binding affinity to TBK1 in SILAC-labeled human MDA-MB-231 cells lysate by mass spectrometry based kinAffinity assay; type: subcellular; in short: as §2
[5] = molecular target: Mitogen-activated protein kinase kinase kinase 2 (Homo sapiens, UniProt Q9Y2U5); test: Binding affinity to MAP3K2 in SILAC-labeled human MDA-MB-231 cells lysate by mass spectrometry based kinAffinity assay; type: subcellular; in short: as §1
[6] = molecular target: 5'-AMP-activated protein kinase subunit gamma-2 (Homo sapiens, UniProt Q9UGJ0); test: Binding affinity to PRKAG2 in SILAC-labeled human MDA-MB-231 cells lysate by mass spectrometry based kinAffinity assay; type: subcellular; in short: as §2
LIM domain kinase 2 = LIM domain kinase 2 (Homo sapiens, UniProt P53671); test: Binding affinity to LIMK2 in SILAC-labeled human MDA-MB-231 cells lysate by mass spectrometry based kinAffinity assay; type: subcellular; in short: as §1
TGF-beta receptor type-1 = TGF-beta receptor type-1 (Homo sapiens, UniProt P36897); test: Binding affinity to TGFBR1 in SILAC-labeled human MDA-MB-231 cells lysate by mass spectrometry based kinAffinity assay; type: subcellular; in short: as §2
[7] = molecular target: Hepatocyte growth factor receptor (Homo sapiens, UniProt P08581); test: Binding affinity to MET in SILAC-labeled human MDA-MB-231 cells lysate by mass spectrometry based kinAffinity assay; type: subcellular; in short: as §1
[8] = molecular target: TRAF family member-associated NF-kappa-B activator (Homo sapiens, UniProt Q92844); test: Binding affinity to TANK in SILAC-labeled human MDA-MB-231 cells lysate by mass spectrometry based kinAffinity assay; type: subcellular; in short: as §2
[9] = molecular target: Inhibitor of nuclear factor kappa-B kinase subunit epsilon (Homo sapiens, UniProt Q14164); test: Binding affinity to IKKE in SILAC-labeled human MDA-MB-231 cells lysate by mass spectrometry based kinAffinity assay; type: subcellular; in short: as §1
MDA-MB-231 = test: Antimetastatic activity against human MDA-MB-231 cells xenografted in mouse assessed as reduction in lymph node metastasis at 30 mg/kg, ip bid measured 3 times per week starting at day 12 by hematoxylin and eosin staining based assay relative to control; type: functional; parameters: scale not given: the % may be the effect or the level left
In short: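 Female SCID/Beige mice inoculated with 2 x 10^6 MDA-MB-231 cells in HBSS:Matrigel (1:1) into third mammary fat pad under ketamine/xylazine. Test agent 30 mg/kg ip twice daily (12 h apart) in PEG400/H2O 70:30, or paclitaxel 10 mg/kg iv three times weekly; 10 mice/group. Tumors measured three times weekly from day 12; lungs and lymph nodes excised, formalin-fixed, nodes H&E-scored (mean ± SEM).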

[10] = molecular target: Cyclin-dependent kinase 18 (Homo sapiens, UniProt Q07002); test: Binding affinity to PCTK3 in SILAC-labeled human MDA-MB-231 cells lysate by mass spectrometry based kinAffinity assay; type: subcellular; in short: as §2
[11] = molecular target: MAP/microtubule affinity-regulating kinase 4 (Homo sapiens, UniProt Q96L34); test: Binding affinity to MARK4 in SILAC-labeled human MDA-MB-231 cells lysate by mass spectrometry based kinAffinity assay; type: subcellular; in short: as §1
[12] = molecular target: Serine/threonine-protein kinase B-raf (Homo sapiens) (UniProt P15056); test: Inhibition of BRAF (unknown origin) at 10 uM by reporter probe displacement binding assay
[13] = molecular target: Serine/threonine-protein kinase B-raf (Homo sapiens) (UniProt P15056); test: Binding affinity to BRAF (unknown origin) at 10 uM
[14] = molecular target: Fibroblast growth factor receptor 3 (Homo sapiens) (UniProt P22607); test: Inhibition of FGFR3 (unknown origin) using fluorescence labeled peptide as substrate at 10 uM by IMAP assay
In short: (§3)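 IMAP fluorescence-polarization kinase assay at 10 µmol/L compound, run in triplicate by a contract lab. A fluorescently labeled substrate peptide is phosphorylated, then nanoparticles carrying trivalent metal bind the phosphopeptide and slow its rotation. Read-out is fluorescence polarization, expressed as percent inhibition.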

[15] = molecular target: Insulin receptor (Homo sapiens) (UniProt P06213); test: Inhibition of INSR (unknown origin) using fluorescence labeled peptide as substrate at 10 uM by IMAP assay; in short: as §3
[16] = molecular target: Tyrosine-protein kinase JAK3 (Homo sapiens) (UniProt P52333); test: Inhibition of JAK3 (unknown origin) using fluorescence labeled peptide as substrate at 10 uM by IMAP assay
In short: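 Kinase selectivity profiling, run by a contract lab, with the test compound at 10 µmol/L in triplicate. In the IMAP format, the kinase phosphorylates a fluorescently labelled substrate peptide in solution. A binding solution of trivalent metal-based nanoparticles is then added to capture the phosphopeptide, and the drop in rotational speed is read as fluorescence polarization. Results are given as percent inhibition of each kinase.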

[17] = molecular target: Receptor-type tyrosine-protein kinase FLT3 (Homo sapiens) (UniProt P36888); test: Inhibition of FLT3 (unknown origin) using biotinylated peptide as substrate at 10 uM by TR-FRET assay
[18] = molecular target: Tyrosine-protein kinase SYK (Homo sapiens) (UniProt P43405); test: Inhibition of SYK (unknown origin) using fluorescence labeled peptide as substrate at 10 uM by IMAP assay
[19] = molecular target: Receptor-type tyrosine-protein kinase FLT3 (Homo sapiens) (UniProt P36888); test: Inhibition of FLT3 (unknown origin) using fluorescence labeled peptide as substrate at 10 uM by IMAP assay; in short: as §3
[20] = molecular target: Fibroblast growth factor receptor 3 (Homo sapiens) (UniProt P22607); test: Inhibition of FGFR3 (unknown origin) using fluorescently-labeled peptide as substrate at 10 uM by IMAP fluorescence polarization assay
[21] = molecular target: Receptor tyrosine-protein kinase erbB-2 (Homo sapiens) (UniProt P04626); test: Inhibition of ERBB2 (unknown origin) using biotinylated peptide as substrate at 10 uM by TR-FRET assay

Chain of Receptor-type tyrosine-protein kinase FLT3 (Homo sapiens) (P36888 whole entry): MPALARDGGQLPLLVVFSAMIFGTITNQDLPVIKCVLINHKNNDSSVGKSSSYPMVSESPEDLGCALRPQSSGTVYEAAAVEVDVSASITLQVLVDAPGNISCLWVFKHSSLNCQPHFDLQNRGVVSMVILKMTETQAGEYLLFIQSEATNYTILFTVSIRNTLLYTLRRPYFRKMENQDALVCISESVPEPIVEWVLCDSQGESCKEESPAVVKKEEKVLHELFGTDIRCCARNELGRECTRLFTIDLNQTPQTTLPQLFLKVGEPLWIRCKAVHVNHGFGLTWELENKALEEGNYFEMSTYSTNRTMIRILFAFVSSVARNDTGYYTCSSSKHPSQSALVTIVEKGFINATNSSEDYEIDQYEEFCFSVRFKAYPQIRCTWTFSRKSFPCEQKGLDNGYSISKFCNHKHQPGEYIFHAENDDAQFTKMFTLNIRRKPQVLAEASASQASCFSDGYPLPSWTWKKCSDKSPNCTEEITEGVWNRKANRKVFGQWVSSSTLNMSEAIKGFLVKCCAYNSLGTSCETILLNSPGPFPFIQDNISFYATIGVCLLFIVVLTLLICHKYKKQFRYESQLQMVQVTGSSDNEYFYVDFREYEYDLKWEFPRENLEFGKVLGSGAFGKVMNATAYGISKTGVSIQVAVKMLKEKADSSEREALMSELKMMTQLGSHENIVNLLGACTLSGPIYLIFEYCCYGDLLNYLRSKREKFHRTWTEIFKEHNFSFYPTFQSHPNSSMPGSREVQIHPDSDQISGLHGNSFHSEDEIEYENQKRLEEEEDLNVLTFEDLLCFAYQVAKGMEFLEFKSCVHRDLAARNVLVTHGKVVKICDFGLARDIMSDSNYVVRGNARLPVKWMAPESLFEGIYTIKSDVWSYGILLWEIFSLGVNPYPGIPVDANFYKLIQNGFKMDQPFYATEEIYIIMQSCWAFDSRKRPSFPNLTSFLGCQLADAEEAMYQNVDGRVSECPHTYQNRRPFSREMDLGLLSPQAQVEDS
Chain of Inhibitor of nuclear factor kappa-B kinase subunit epsilon (Q14164 whole entry): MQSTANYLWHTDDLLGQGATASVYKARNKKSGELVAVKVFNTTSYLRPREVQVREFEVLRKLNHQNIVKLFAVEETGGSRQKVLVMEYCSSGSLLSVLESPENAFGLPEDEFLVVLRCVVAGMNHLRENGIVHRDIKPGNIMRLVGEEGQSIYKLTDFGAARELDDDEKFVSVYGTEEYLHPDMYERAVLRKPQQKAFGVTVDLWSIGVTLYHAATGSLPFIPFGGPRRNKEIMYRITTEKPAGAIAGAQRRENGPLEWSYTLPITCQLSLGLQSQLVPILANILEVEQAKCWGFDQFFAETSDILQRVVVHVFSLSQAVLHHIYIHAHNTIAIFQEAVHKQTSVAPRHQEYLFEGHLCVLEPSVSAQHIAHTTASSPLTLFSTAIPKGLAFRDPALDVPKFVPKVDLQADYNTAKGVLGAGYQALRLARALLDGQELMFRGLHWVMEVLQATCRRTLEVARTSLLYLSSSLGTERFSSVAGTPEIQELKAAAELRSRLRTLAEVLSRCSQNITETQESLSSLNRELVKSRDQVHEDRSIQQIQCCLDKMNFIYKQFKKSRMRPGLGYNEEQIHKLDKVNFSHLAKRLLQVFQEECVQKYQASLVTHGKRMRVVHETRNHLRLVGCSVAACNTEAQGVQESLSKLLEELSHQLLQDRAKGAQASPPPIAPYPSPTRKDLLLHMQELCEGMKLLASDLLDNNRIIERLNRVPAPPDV
Chain of TRAF family member-associated NF-kappa-B activator (Q92844 whole entry): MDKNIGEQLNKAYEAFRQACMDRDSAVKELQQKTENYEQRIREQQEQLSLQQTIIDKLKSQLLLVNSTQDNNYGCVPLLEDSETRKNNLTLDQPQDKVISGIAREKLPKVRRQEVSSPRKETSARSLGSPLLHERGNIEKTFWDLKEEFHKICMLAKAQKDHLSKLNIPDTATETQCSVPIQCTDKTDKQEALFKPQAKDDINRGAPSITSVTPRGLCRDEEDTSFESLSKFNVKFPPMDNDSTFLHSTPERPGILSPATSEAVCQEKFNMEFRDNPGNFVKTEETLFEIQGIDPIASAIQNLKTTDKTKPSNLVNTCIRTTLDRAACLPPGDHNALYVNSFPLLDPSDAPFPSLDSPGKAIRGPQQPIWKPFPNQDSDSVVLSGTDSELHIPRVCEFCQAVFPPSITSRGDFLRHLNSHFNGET
Chain of Serine/threonine-protein kinase B-raf (Homo sapiens) (P15056 whole entry): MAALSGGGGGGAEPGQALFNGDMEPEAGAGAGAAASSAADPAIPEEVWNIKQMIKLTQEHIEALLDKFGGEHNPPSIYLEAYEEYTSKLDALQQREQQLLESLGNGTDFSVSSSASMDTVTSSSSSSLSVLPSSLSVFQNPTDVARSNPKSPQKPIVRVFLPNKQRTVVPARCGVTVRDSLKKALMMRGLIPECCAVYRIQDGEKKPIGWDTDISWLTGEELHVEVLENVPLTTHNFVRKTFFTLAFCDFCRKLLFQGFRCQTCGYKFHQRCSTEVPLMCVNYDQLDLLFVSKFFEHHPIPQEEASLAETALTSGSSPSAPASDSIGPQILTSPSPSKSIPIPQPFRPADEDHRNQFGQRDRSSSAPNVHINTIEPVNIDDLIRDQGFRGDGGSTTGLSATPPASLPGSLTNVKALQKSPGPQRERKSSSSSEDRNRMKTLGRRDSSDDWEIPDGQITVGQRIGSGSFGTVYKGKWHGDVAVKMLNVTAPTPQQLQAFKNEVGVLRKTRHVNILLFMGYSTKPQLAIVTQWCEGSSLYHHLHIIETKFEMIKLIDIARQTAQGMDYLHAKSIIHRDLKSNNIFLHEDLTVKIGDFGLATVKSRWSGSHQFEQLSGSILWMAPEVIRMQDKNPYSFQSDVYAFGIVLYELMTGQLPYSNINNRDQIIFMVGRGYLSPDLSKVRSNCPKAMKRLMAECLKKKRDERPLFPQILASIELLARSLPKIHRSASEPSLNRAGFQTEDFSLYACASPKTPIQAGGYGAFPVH
Chain of 5'-AMP-activated protein kinase subunit gamma-2 (Q9UGJ0 whole entry, the tested form may be a part): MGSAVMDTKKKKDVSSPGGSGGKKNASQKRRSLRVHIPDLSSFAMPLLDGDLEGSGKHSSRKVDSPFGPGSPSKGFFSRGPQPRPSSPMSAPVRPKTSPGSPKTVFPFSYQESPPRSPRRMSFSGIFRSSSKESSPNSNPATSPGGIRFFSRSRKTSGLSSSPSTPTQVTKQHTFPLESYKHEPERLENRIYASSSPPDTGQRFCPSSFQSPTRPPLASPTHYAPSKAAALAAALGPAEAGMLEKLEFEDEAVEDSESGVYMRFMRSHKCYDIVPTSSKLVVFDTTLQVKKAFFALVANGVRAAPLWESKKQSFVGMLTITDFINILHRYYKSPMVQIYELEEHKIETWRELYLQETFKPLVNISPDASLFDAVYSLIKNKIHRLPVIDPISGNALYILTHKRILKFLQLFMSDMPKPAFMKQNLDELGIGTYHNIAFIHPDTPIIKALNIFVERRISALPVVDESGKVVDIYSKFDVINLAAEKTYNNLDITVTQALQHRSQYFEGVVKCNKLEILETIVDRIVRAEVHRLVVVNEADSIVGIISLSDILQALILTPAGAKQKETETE
Chain of Serine/threonine-protein kinase/endoribonuclease IRE1 (O75460 whole entry): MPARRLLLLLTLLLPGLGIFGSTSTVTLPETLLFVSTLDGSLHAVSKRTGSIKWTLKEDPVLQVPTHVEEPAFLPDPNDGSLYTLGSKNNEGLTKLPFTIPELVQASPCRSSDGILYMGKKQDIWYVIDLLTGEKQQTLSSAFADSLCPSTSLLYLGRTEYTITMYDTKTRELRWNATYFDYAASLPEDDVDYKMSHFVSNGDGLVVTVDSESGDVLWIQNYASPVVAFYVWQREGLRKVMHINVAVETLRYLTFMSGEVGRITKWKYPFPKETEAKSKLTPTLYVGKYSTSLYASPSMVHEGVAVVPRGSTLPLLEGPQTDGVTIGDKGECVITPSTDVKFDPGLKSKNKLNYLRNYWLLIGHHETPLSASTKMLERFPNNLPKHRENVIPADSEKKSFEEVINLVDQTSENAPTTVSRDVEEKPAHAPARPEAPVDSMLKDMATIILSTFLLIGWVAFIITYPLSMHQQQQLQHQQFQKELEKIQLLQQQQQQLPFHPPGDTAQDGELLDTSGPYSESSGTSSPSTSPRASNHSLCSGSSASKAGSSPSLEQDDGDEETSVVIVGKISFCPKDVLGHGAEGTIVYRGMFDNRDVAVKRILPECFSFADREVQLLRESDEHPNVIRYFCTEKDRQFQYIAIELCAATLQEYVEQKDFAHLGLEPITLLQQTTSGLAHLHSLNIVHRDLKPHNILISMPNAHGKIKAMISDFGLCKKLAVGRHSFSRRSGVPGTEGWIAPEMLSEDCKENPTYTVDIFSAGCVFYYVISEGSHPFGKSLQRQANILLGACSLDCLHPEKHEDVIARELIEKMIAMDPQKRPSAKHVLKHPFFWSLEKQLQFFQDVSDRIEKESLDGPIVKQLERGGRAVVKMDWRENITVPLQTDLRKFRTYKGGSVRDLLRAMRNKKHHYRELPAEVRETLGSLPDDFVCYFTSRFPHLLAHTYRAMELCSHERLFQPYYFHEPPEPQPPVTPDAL
Chain of Mitogen-activated protein kinase kinase kinase 2 (Q9Y2U5 whole entry): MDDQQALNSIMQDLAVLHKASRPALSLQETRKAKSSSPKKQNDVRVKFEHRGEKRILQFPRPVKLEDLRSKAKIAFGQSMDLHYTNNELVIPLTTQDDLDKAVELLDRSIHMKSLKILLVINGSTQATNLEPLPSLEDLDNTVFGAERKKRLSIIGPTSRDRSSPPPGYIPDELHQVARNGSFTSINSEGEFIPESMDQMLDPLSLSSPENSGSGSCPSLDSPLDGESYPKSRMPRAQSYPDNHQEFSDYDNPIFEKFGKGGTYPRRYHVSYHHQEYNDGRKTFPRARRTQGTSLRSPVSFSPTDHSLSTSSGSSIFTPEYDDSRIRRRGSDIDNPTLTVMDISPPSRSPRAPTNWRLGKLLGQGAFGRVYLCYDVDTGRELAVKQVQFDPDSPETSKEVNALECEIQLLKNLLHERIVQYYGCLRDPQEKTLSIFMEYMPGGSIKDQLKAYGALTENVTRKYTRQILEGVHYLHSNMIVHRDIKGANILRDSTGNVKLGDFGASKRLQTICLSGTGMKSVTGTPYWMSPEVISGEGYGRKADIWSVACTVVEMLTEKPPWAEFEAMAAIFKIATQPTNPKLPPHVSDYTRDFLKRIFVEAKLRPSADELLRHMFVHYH

SMILES: COc1cc2c(Oc3ccc(NS(=O)(=O)c4c(F)cccc4F)cc3F)ccnc2cc1OCCCN1CCN(C)CC1
- Kd(free) [1]: 539 nM
- Kd(free) [2]: 6928 nM
- Kd(free) [3]: 243 nM
- Kd(free) [4]: 3273 nM
- Kd(free) [5]: 5518 nM
- Kd(free) [6]: 2296 nM
- Kd(free) (LIM domain kinase 2): 2784 nM
- Kd(free) (TGF-beta receptor type-1): 205 nM
- Kd(free) [7]: 6 nM
- Kd(free) [8]: 1567 nM
- Kd(free) [9]: 122 nM

SMILES: COc1cc2c(Oc3ccc(NS(=O)(=O)c4cc(F)ccc4F)cc3F)ccnc2cc1OCCCN1CCN(C)CC1
- Activity (MDA-MB-231): 14.3%
- Kd(free) [3]: 723 nM
- Kd(free) [10]: > 6194 nM
- Kd(free) [11]: 5975 nM
- Kd(free) [5]: 4396 nM
- Kd(free) [6]: 1078 nM
- Kd(free) [8]: 3418 nM
- Kd(free) [9]: 282 nM

SMILES: COc1cc2c(Oc3ccc(NS(=O)(=O)c4ccccc4C(F)(F)F)cc3F)ccnc2cc1OCCCN1CCN(C)CC1
- inhibition [12]: Active
- inhibition [13]: Active
- inhibition [14]: Active
- inhibition [15]: Active
- inhibition [16]: Active
- inhibition [17]: Active
- inhibition [18]: Active
- inhibition [19]: Active
- inhibition [20]: Active
- inhibition [21]: Active

— ChEMBL document CHEMBL4371006, “Discovery of N-[4-(Quinolin-4-yloxy)phenyl]benzenesulfonamides as Novel AXL Kinase Inhibitors” (J Med Chem, 2018)
